Experimental data as given in ChEMBL document CHEMBL1152770, “Inhibitors of hepatitis C virus polymerase: synthesis and biological characterization of unsymmetrical dialkyl-hydroxynaphthalenoyl-benzothiadiazines” (J Med Chem, 2009).

Experiments:
[1] = AUC in dog at 2.5 mg/kg, po; assay type: ADME, organism-based, Canis lupus familiaris; set-up: dose 2.5 mg/kg, route oral; details: plasma
Summary of the method: (§1)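 Vehicle DMSO:PEG400 (10:90, v/v). Dosing at 5 mg/kg in rat and monkey; dog 5 mg/kg or 2.5 mg/kg. Protein precipitation with acetonitrile, then LC-MS/MS in negative-ion MRM (m/z 516.2→437.0) against spiked standards with internal standard.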

[2] = Oral bioavailability in dog at 2.5 mg/kg; assay type: ADME, organism-based, Canis lupus familiaris; details: in vivo; summary of the method: as §1
[3] = Metabolic stability in rat liver microsomes assessed as intrinsic clearance; assay type: ADME, Microsome
[4] = Metabolic stability in dog liver microsomes assessed as intrinsic clearance; assay type: ADME, Canis lupus familiaris, Microsome
[5] = Metabolic stability in monkey liver microsomes assessed as intrinsic clearance; assay type: ADME, Macaca mulatta, Microsome; details: rhesus monkey
[6] = Metabolic stability in human liver microsomes assessed as intrinsic clearance; assay type: ADME, Microsome
Hepatocyte [7] = experiment: Metabolic stability in rat hepatocytes assessed as intrinsic clearance; assay type: ADME, cell-based, Liver
[8] = Metabolic stability in dog hepatocytes assessed as intrinsic clearance; assay type: ADME, cell-based, Canis lupus familiaris, Liver, Hepatocyte
[9] = Metabolic stability in monkey hepatocytes assessed as intrinsic clearance; assay type: ADME, cell-based, Macaca mulatta, Liver, Hepatocyte; details: rhesus monkey
Hepatocyte [10] = experiment: Metabolic stability in human hepatocytes assessed as intrinsic clearance; assay type: ADME, cell-based, Liver
[11] = Cytotoxicity against human HuH7 cells by MTT assay; assay type: cell-based, Huh-7; details: read-out: TD50 (the source's name)
Summary of the method: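 Cytotoxicity in Huh-7 replicon cultures measured by MTT colorimetric assay after the four-day incubation.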

Hepatitis C virus [12] = experiment: Ratio of EC50 for HCV isolate Con1 in presence of 40% human serum to EC50 for HCV isolate Con1; assay type: functional, Hepacivirus hominis
Summary of the method: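 Genotype 1b-con1 subgenomic replicon in Huh-7 cells. Four-day incubation with inhibitor in medium with 5% FBS, with or without 40% human serum. EC50 from the fall in HCV RNA copy number by real-time PCR. Ratio is EC50 with serum over EC50 without.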

[13] = Aqueous solubility in 50 mM citrate buffer at pH 4; assay type: physicochemical
Summary of the method: (§2)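 Equilibrium solubility in PEG 400, in 50 mM citrate buffer pH 4 or in 50 mM phosphate buffer pH 7.4. Buffers brought to ionic strength 0.155 M with NaCl. Vials rotated at 25 °C for 4 days, final pH measured, then supernatant assayed by reverse-phase HPLC at 262 nm against a linear standard curve.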

[14] = Aqueous solubility in 50 mM phosphate buffer at pH 7.4; assay type: physicochemical; summary of the method: as §2
[15] = Solubility in polyethylene glycol 400 at 25 deg C; assay type: physicochemical; summary of the method: as §2
[16] = n-Octanol-phosphate buffer distribution coefficient, log D at pH 7.4; assay type: physicochemical
Summary of the method: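 Compound was dissolved in n-octanol and mixed with 50 mM phosphate buffer, isotonic with NaCl, pH 7.4. The mixture was tumbled at 25 °C, 25 rpm, for 2-3 days, then centrifuged to split the phases. Each phase was assayed by reverse-phase HPLC (UV 262 nm) against a linear standard curve. D is the octanol/buffer concentration ratio.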

[17] = Elimination half life in rat at 5 mg/kg, iv; assay type: ADME, organism-based; set-up: dose 5 mg/kg, route intravenous; details: in vivo, read-out: beta t1/2 (converted); summary of the method: as §1
[18] = Volume of distribution at steady state in rat at 5 mg/kg, iv; assay type: ADME, organism-based; set-up: dose 5 mg/kg, route intravenous; details: in vivo, read-out: Vdss
Summary of the method: (§3)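 Single intravenous dose. Heparinized plasma sampled at 0.1, 0.25, 0.5, 1, 2, 4, 6, 9, 12 and 24 h, plus 3 and 15 h in dog. Drug was isolated by acetonitrile protein precipitation and quantified by LC-MS in negative-ion MRM mode (m/z 516.2→437.0) against an internal standard. Concentrations came from unweighted linear regression of spiked standards.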

[19] = Terminal phase volume of distribution in rat at 5 mg/kg, iv; assay type: ADME, organism-based; set-up: dose 5 mg/kg, route intravenous; details: in vivo, read-out: Vbeta; summary of the method: as §3
[20] = AUC in rat at 5 mg/kg, iv; assay type: ADME, organism-based; set-up: dose 5 mg/kg, route intravenous; details: plasma; summary of the method: as §1
[21] = Plasma clearance in rat at 5 mg/kg, iv; assay type: ADME, organism-based; set-up: dose 5 mg/kg, route intravenous; summary of the method: as §1
[22] = Cmax in rat at 5 mg/kg, po; assay type: ADME, organism-based; set-up: dose 5 mg/kg, route oral; details: in vivo; summary of the method: as §1
[23] = Tmax in rat at 5 mg/kg, po; assay type: ADME, organism-based; set-up: dose 5 mg/kg, route oral; details: in vivo
Summary of the method: (§4)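 Single oral gavage-type dose in DMSO:PEG400 (10:90, v/v). Heparinized plasma collected at 0.25, 0.5, 1, 2, 4, 6, 9, 12 and 24 h, with extra 3 and 15 h points in dog. Acetonitrile protein precipitation was followed by LC-MS in negative-ion MRM mode with an internal standard. Tmax was read from the plasma profile.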

[24] = AUC in rat at 5 mg/kg, po; assay type: ADME, organism-based; set-up: dose 5 mg/kg, route oral; details: plasma; summary of the method: as §1
[25] = Oral bioavailability in rat at 5 mg/kg; assay type: ADME, organism-based; details: in vivo; summary of the method: as §1
[26] = Drug level in rat liver at 5 mg/kg, po after 6 hrs; assay type: ADME, organism-based; set-up: dose 5 mg/kg, route oral; details: read-out: Drug uptake
Summary of the method: (§5)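 Rats dosed orally at 5 mg/kg, four groups, sacrificed at 6 and 12 h. Plasma and liver homogenate extracted by acetonitrile protein precipitation with internal standard and quantified by LC-MS (negative-ion MRM). Liver/plasma ratio taken from the two concentrations.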

[27] = Drug level in rat liver at 5 mg/kg, po after 12 hrs; assay type: ADME, organism-based; set-up: dose 5 mg/kg, route oral; details: read-out: Drug uptake; summary of the method: as §5
[28] = Elimination half life in monkey at 5 mg/kg, iv; assay type: ADME, organism-based, Macaca mulatta; set-up: dose 5 mg/kg, route intravenous; details: rhesus monkey, in vivo, read-out: beta t1/2 (converted); summary of the method: as §1
[29] = Volume of distribution at steady state in monkey at 5 mg/kg, iv; assay type: ADME, organism-based, Macaca mulatta; set-up: dose 5 mg/kg, route intravenous; details: rhesus monkey, in vivo, read-out: Vdss; summary of the method: as §3
[30] = Terminal phase volume of distribution in monkey at 5 mg/kg, iv; assay type: ADME, organism-based, Macaca mulatta; set-up: dose 5 mg/kg, route intravenous; details: rhesus monkey, in vivo, read-out: Vbeta; summary of the method: as §3
[31] = AUC in monkey at 5 mg/kg, iv; assay type: ADME, organism-based, Macaca mulatta; set-up: dose 5 mg/kg, route intravenous; details: rhesus monkey, plasma; summary of the method: as §1
[32] = Plasma clearance in monkey at 5 mg/kg, iv; assay type: ADME, organism-based, Macaca mulatta; set-up: dose 5 mg/kg, route intravenous; details: rhesus monkey; summary of the method: as §1
[33] = Elimination half life in dog at 2.5 mg/kg, iv; assay type: ADME, organism-based, Canis lupus familiaris; set-up: dose 2.5 mg/kg, route intravenous; details: in vivo, read-out: beta t1/2 (converted); summary of the method: as §1
[34] = Volume of distribution at steady state in dog at 2.5 mg/kg, iv; assay type: ADME, organism-based, Canis lupus familiaris; set-up: dose 2.5 mg/kg, route intravenous; details: in vivo, read-out: Vdss; summary of the method: as §3
[35] = Terminal phase volume of distribution in dog at 2.5 mg/kg, iv; assay type: ADME, organism-based, Canis lupus familiaris; set-up: dose 2.5 mg/kg, route intravenous; details: in vivo, read-out: Vbeta; summary of the method: as §1
[36] = AUC in dog at 2.5 mg/kg, iv; assay type: ADME, organism-based, Canis lupus familiaris; set-up: dose 2.5 mg/kg, route intravenous; details: plasma; summary of the method: as §1
[37] = Plasma clearance in dog at 2.5 mg/kg, iv; assay type: ADME, organism-based, Canis lupus familiaris; set-up: dose 2.5 mg/kg, route intravenous; summary of the method: as §1
[38] = Elimination half life in monkey at 5 mg/kg, po; assay type: ADME, organism-based, Macaca mulatta; set-up: dose 5 mg/kg, route oral; details: rhesus monkey, in vivo, read-out: beta t1/2 (converted); summary of the method: as §1
[39] = Cmax in monkey at 5 mg/kg, po; assay type: ADME, organism-based, Macaca mulatta; set-up: dose 5 mg/kg, route oral; details: rhesus monkey, in vivo; summary of the method: as §1
[40] = Tmax in monkey at 5 mg/kg, po; assay type: ADME, organism-based, Macaca mulatta; set-up: dose 5 mg/kg, route oral; details: rhesus monkey, in vivo; summary of the method: as §4
[41] = AUC in monkey at 5 mg/kg, po; assay type: ADME, organism-based, Macaca mulatta; set-up: dose 5 mg/kg, route oral; details: rhesus monkey, plasma; summary of the method: as §1
[42] = Oral bioavailability in monkey at 5 mg/kg; assay type: ADME, organism-based, Macaca mulatta; details: rhesus monkey, in vivo; summary of the method: as §1
[43] = Elimination half life in dog at 2.5 mg/kg, po; assay type: ADME, organism-based, Canis lupus familiaris; set-up: dose 2.5 mg/kg, route oral; details: in vivo, read-out: beta t1/2 (converted); summary of the method: as §1
[44] = Cmax in dog at 2.5 mg/kg, po; assay type: ADME, organism-based, Canis lupus familiaris; set-up: dose 2.5 mg/kg, route oral; details: in vivo; summary of the method: as §1
[45] = Tmax in dog at 2.5 mg/kg, po; assay type: ADME, organism-based, Canis lupus familiaris; set-up: dose 2.5 mg/kg, route oral; details: in vivo; summary of the method: as §4
[46] = Inhibition of HCV isolate BK NS5B polymerase after 3 hrs by scintillation counting
[47] = Inhibition of HCV isolate H77 NS5B polymerase after 3 hrs by scintillation counting
Hepatitis C virus [48] = experiment: Antiviral activity against HCV isolate Con1 in human Huh7 cells assessed as reduction in viral RNA after 4 days by RT-PCR; details: isolate Con1, Huh-7, 96 h
Hepatitis C virus [49] = experiment: Antiviral activity against HCV isolate Con1 assessed as reduction in viral RNA after 4 days by RT-PCR in presence of 40% human serum; details: isolate Con1, 96 h
Hepatitis C virus [50] = experiment: Antiviral activity against HCV 1a containing chimeric genotype 1a-H77/1b-con1 subgenom in human Huh7 cells assessed as reduction in viral RNA after 4 days by RT-PCR; details: subtype 1a, Huh-7, 96 h
Hepatitis C virus [51] = experiment: Antiviral activity against HCV genotype 1 infected in human assessed as reduction in viral titer after 48 hrs; assay type: functional, Hepacivirus hominis

CC(C)(C)CC[C@@]1(C)C(=O)C(C2=NS(=O)(=O)c3cc(NS(C)(=O)=O)ccc3N2)=C([O-])c2ccccc21.[Na+]
AUC [1]: 121000 ng·h/mL | bioavailability [2]: 100% | microsomal CLint [3]: 8.7 µL/min/mg | microsomal CLint [4]: 2.4 µL/min/mg | microsomal CLint [5]: 14.4 µL/min/mg | microsomal CLint [6]: 23.6 µL/min/mg | CL (Hepatocyte [7]): 1.6 µL/min/mg | CL [8]: 0.5 µL/min/mg | CL [9]: 3.5 µL/min/mg | CL (Hepatocyte [10]): 2.7 µL/min/mg | CC50 [11]: 21700 nM | Ratio EC50 (Hepatitis C virus [12]): 17 | solubility [13]: < 0.2 µg/mL | solubility [14]: 110 µg/mL | solubility [15]: 150000 µg/mL | logD [16]: 2.26 | half-life [17]: 4.5 h | Vd [18]: 2.22 L/kg | Vd [19]: 2.39 L/kg | AUC [20]: 14900 ng·h/mL | clearance [21]: 5.67 mL/min/kg | Cmax [22]: 890 ng/mL | Tmax [23]: 9 h | AUC [24]: 11500 ng·h/mL | bioavailability [25]: 77.3% | concentration at 6 h [26]: 21800 ng/g | concentration at 12 h [27]: 4190 ng/g | half-life [28]: 2.1 h | Vd [29]: 0.77 L/kg | Vd [30]: 1.77 L/kg | AUC [31]: 10200 ng·h/mL | clearance [32]: 9.33 mL/min/kg | half-life [33]: 12.3 h | Vd [34]: 0.38 L/kg | Vd [35]: 0.46 L/kg | AUC [36]: 116000 ng·h/mL | clearance [37]: 0.333 mL/min/kg | half-life [38]: 2 h | Cmax [39]: 480 ng/mL | Tmax [40]: 2.7 h | AUC [41]: 1900 ng·h/mL | bioavailability [42]: 19% | half-life [43]: 14.8 h | Cmax [44]: 5700 ng/mL | Tmax [45]: 2.2 h | IC50 [46]: 0.6 nM | IC50 [47]: 0.7 nM | EC50 (Hepatitis C virus [48]): 2 nM | EC50 (Hepatitis C virus [49]): 28 nM | EC50 (Hepatitis C virus [50]): 4 nM

COc1ccc2c(O[C@@H]3C[C@H]4C(=O)N[C@]5(C(=O)O)C[C@H]5/C=C\CCCCC[C@H](NC(=O)OC5CCCC5)C(=O)N4C3)cc(-c3csc(NC(C)C)n3)nc2c1
Activity (Hepatitis C virus [51]): 2 | EC50 (Hepatitis C virus [48]): 3 nM | EC50 (Hepatitis C virus [50]): 3 nM
